pIC50: −log10 of the molar value. Activity calls are given as the source filed them. The calls are words filed in the database; no cut-off is given here.
Columns and labels:
[1] = Antileukemic activity against human RPMI8226 cells assessed as inhibition of tumor growth after 24 hrs; type: functional, cell-based; conditions: rpmi-8226
SW-620 = assay: Cytotoxicity against human SW620 cells assessed as inhibition of tumor growth after 24 hrs; type: functional, cell-based; conditions: SW-620, 24 h
HS27 = assay: Cytotoxicity against human HS27 cells assessed as dead cells at 1 uM after 24 hrs; type: cell-based; conditions: hs27, 24 h
In short: (§1)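 Compounds added from DMSO solutions to cells in medium (RPMI; DMEM for Hs-27 fibroblasts) and incubated 24 h at 37°C. Membrane disruption scored by propidium iodide uptake. Result is percentage of dead cells, average of three independent experiments.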

Ramos = assay: Cytotoxicity against human Ramos cells assessed as dead cells at 1 uM after 24 hrs; type: functional
In short: (§2)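 Dienones added as DMSO solutions to cells in RPMI medium and incubated 24 h at 37°C. Cytotoxicity was scored as cell-membrane disruption by propidium iodide staining and expressed as percentage of dead cells, averaged over three independent experiments.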

SR = assay: Antileukemic activity against human SR cells assessed as inhibition of tumor growth after 24 hrs; type: functional, cell-based
HCC70 = assay: Cytotoxicity against human HCC70 cells assessed as dead cells at 1 uM after 24 hrs; type: functional; in short: as §2
[2] = Cytotoxicity against human NALM6 cells assessed as dead cells at 1 uM after 24 hrs; type: functional, NALM-6; in short: as §2
L1210 = assay: Antiproliferative activity against mouse L1210 cells after 72 hrs by coulter counting analysis; type: functional, cell-based; conditions: L1210, 72 h
CCRF-CEM [3] = assay: Cytotoxicity against human CEM cells assessed as dead cells at 1 uM after 24 hrs; type: functional; in short: as §2
[4] = Cytotoxicity against human MCF10A cells assessed as dead cells at 1 uM after 24 hrs; type: cell-based; conditions: mcf-10a; in short: as §1
Jurkat = assay: Cytotoxicity against human Jurkat cells assessed as dead cells at 1 uM after 24 hrs; type: functional; in short: as §2
K562 = assay: Antileukemic activity against human K562 cells assessed as inhibition of tumor growth after 24 hrs; type: functional, cell-based; conditions: K562, 24 h
HCC 2998 = assay: Cytotoxicity against human HCC2998 cells assessed as inhibition of tumor growth after 24 hrs; type: functional, cell-based; conditions: HCC 2998, 24 h
BJAB = assay: Cytotoxicity against human BJAB cells assessed as dead cells at 1 uM after 24 hrs; type: functional; in short: as §2
[5] = Cytotoxicity against human NCI60 cells assessed as inhibition of tumor growth after 24 hrs; type: functional, cell-based; conditions: NCI60, 24 h
Raji = assay: Cytotoxicity against human Raji cells assessed as dead cells at 1 uM after 24 hrs; type: functional; in short: as §2
YT = assay: Cytotoxicity against human YT cells assessed as dead cells at 1 uM after 24 hrs; type: functional; in short: as §2
[6] = Cytotoxicity against human SupT1 cells assessed as dead cells at 1 uM after 24 hrs; type: functional, SUP-T1; in short: as §2
HL-60(TB) = assay: Antileukemic activity against human HL-60(TB) cells assessed as inhibition of tumor growth after 24 hrs; type: functional, cell-based; conditions: HL-60, 24 h
COLO 205 = assay: Cytotoxicity against human COLO205 cells assessed as inhibition of tumor growth after 24 hrs; type: functional, cell-based; conditions: COLO 205, 24 h
[7] = Cytotoxicity against human HuT-102 cells assessed as dead cells at 1 uM after 24 hrs; type: functional; in short: as §2
[8] = Cytotoxicity against human 22Rvl cells assessed as dead cells at 1 uM after 24 hrs; type: functional; in short: as §2
CCRF-CEM [9] = assay: Antiproliferative activity against human CEM cells after 72 hrs by coulter counting analysis; type: functional, cell-based
In short: (§3)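 Cells exposed to a range of concentrations in RPMI 1640 at 37°C for 72 h. Surviving cells counted by Coulter counter. IC50 taken from concentration-response curves, mean ± SD of at least three independent experiments.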

[10] = Cytotoxicity against human MDA231 cells assessed as dead cells at 1 uM after 24 hrs; type: functional, MDA-MB-231; in short: as §2
MCF7 = assay: Cytotoxicity against human MCF7 cells assessed as dead cells at 1 uM after 24 hrs; type: functional; in short: as §2
KM12 = assay: Cytotoxicity against human KM12 cells assessed as inhibition of tumor growth after 24 hrs; type: functional, cell-based; conditions: KM12, 24 h
[11] = Cytotoxicity against human HCT15 cells assessed as inhibition of tumor growth after 24 hrs; type: functional, cell-based; conditions: HCT-15, 24 h
LAPC4 = assay: Cytotoxicity against human LAPC4 cells assessed as dead cells at 1 uM after 24 hrs; type: functional; in short: as §2
DU-145 = assay: Cytotoxicity against human DU145 cells assessed as dead cells at 1 uM after 24 hrs; type: functional; in short: as §2
[12] = Antiproliferative activity against human Molt4/C8 cells after 72 hrs by coulter counting analysis; type: functional, cell-based; conditions: MOLT-4, 72 h; in short: as §3
HeLa = assay: Antiproliferative activity against human HeLa cells after 72 hrs by coulter counting analysis; type: functional, cell-based; in short: as §3
EL4 = assay: Cytotoxicity against mouse EL4 cells assessed as dead cells at 1 uM after 24 hrs; type: functional; in short: as §2
[13] = Cytotoxicity against human MOLT3 cells assessed as dead cells at 1 uM after 24 hrs; type: functional, MOLT-3; in short: as §2
CCRF-CEM [14] = assay: Induction of apoptosis in human CEM T-lymphocytes assessed as late apoptotic at necrotic cell stage at 1 uM after 8 hrs by flow cytometric analysis (reference value: 0%); type: functional
CCRF-CEM [15] = assay: Induction of apoptosis in human CEM T-lymphocytes assessed as caspase3 activation at necrotic cell stage at 1 uM after 8 hrs by flow cytometric analysis (reference value: 0%); type: functional
CCRF-CEM [16] = assay: Induction of apoptosis in human CEM T-lymphocytes assessed as late apoptotic cells at 1 uM after 24 hrs by Annexin V/propidium iodide staining-based FITC analysis (reference value: 0.8%); type: functional
CCRF-CEM [17] = assay: Induction of apoptosis in human CEM T-lymphocytes assessed as necrotic cells at 1 uM after 24 hrs by Annexin V/propidium iodide staining-based FITC analysis (reference value: 0.2%); type: functional
CCRF-CEM [18] = assay: Induction of apoptosis in human CEM T-lymphocytes assessed as viable cells at 1 uM after 24 hrs by Annexin V/propidium iodide staining-based FITC analysis (reference value: 93.4%); type: functional; conditions: read-out: Activity
CCRF-CEM [19] = assay: Cytotoxicity against human CEM T-lymphocytes assessed as mitochondrial membrane depolarization at 1 uM after 8 hrs by JC-1 red/green staining analysis; type: functional, cell-based
In short: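 CEM cells (RPMI-1640, 10% FBS, 50,000 per well) were exposed to 1 μM compound for 8 h at 37°C, 5% CO2, in triplicate. They were then stained with 2 μM JC-1; the red signal marks polarized mitochondria and the green signal marks depolarized ones. Green-emitting cells were counted by flow cytometry, about 10,000 events. Controls: untreated, DMSO and CCCP 50 μM.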

CCRF-CEM [20] = assay: Induction of apoptosis in human CEM T-lymphocytes assessed as viable at necrotic cell stage at 1 uM after 8 hrs by flow cytometric analysis (reference value: 95.7%); type: functional
CCRF-CEM [21] = assay: Induction of apoptosis in human CEM T-lymphocytes assessed as early apoptotic at necrotic cell stage at 1 uM after 8 hrs by flow cytometric analysis (reference value: 4.3%); type: functional
CCRF-CEM [22] = assay: Induction of apoptosis in human CEM T-lymphocytes assessed as early apoptotic cells at 1 uM after 24 hrs by Annexin V/propidium iodide staining-based FITC analysis (reference value: 5.6%); type: functional

Compound | Activity (HS27) | Activity (Ramos) | Activity (HCC70) | Activity [2] | pIC50 (L1210) | Activity (CCRF-CEM [3]) | Activity [4] | Activity (Jurkat) | Activity (BJAB) | Activity (Raji) | Activity (YT) | Activity [6] | Activity [7] | Activity [8] | pIC50 (CCRF-CEM [9]) | Activity [10] | Activity (MCF7) | Activity (LAPC4) | Activity (DU-145) | pIC50 [12] | also measured
O=C1/C(=C/c2ccc(Cl)cc2)CN(C(=O)C(=O)N2C/C(=C\c3ccc(Cl)cc3)C(=O)/C(=C/c3ccc(Cl)cc3)C2)C/C1=C\c1ccc(Cl)cc1 | 0% | 82.9% | 8.4% | 59% | 6.26 | 59.9% | 2.2% | 78.5% | 43.1% | 35.7% | 21.5% | 18.1% | 31.4% | 13.6% | 6.10 | 10% | 17.8% | 27% | 33.1% | 6.53 | pIC50 [1]: 7.30; pIC50 (SW-620): 6.74; pIC50 (SR): 7.70; pIC50 (K562): 6.89; pIC50 (HCC 2998): 6.51; pIC50 [5]: 6.66; pIC50 (HL-60(TB)): 6.72; pIC50 (COLO 205): 6.80; pIC50 (KM12): 6.68; pIC50 [11]: 6.85; pIC50 (HeLa): 6.19; Activity (EL4): 52.5%; Activity [13]: 0.4%
COc1ccc(/C=C2/CN(C(=O)CC(=O)N3C/C(=C\c4ccc(OC)c(OC)c4)C(=O)/C(=C/c4ccc(OC)c(OC)c4)C3)C/C(=C\c3ccc(OC)c(OC)c3)C2=O)cc1OC | 6.4% | 88.6% | 2.1% | 63.9% | 6.42 | 77.6% | 6.1% | 83.9% | 61% | 50.8% | 32.3% | 31% | 51.6% | 2% | 6.46 | 1.8% | 23% | 20.6% | 67.4% | 6.41 | Activity (CCRF-CEM [14]): 0%; Activity (CCRF-CEM [15]): 0%; Activity (CCRF-CEM [16]): 23.3%; Activity (CCRF-CEM [17]): 3.9%; viability at 1 µM (CCRF-CEM [18]): 2.5%; Activity (CCRF-CEM [19]): Active; Activity (CCRF-CEM [20]): 87.7%; Activity (CCRF-CEM [21]): 12.3%; Activity (CCRF-CEM [22]): 70.2%; pIC50 (HeLa): 6.43; Activity (EL4): 43.7%; Activity [13]: 2.6%
COc1ccc(/C=C2\CN(C(=O)C(=O)N3C/C(=C\c4ccc(OC)c(OC)c4)C(=O)/C(=C/c4ccc(OC)c(OC)c4)C3)C/C(=C\c3ccc(OC)c(OC)c3)C2=O)cc1OC | 10.2% | 87.4% | 3.9% | 60.7% | 5.20 | 88.1% | 5.8% | 84.8% | 62.8% | 56.3% | 39.2% | 33% | 50.9% | 38.2% | 5.36 | 4.6% | 17.7% | 35.4% | 45.7% | 6.11 | Activity (CCRF-CEM [14]): 0%; Activity (CCRF-CEM [15]): 0%; Activity (CCRF-CEM [16]): 38%; Activity (CCRF-CEM [17]): 33.8%; viability at 1 µM (CCRF-CEM [18]): 15.4%; Activity (CCRF-CEM [19]): Active; Activity (CCRF-CEM [20]): 91%; Activity (CCRF-CEM [21]): 9%; Activity (CCRF-CEM [22]): 12.8%; pIC50 (HeLa): 5.35; Activity (EL4): 46.5%; Activity [13]: 31.8%

— ChEMBL document CHEMBL3352437, “Novel 3,5-bis(arylidene)-4-oxo-1-piperidinyl dimers: structure-activity relationships and potent antileukemic and antilymphoma cytotoxicity” (Eur J Med Chem, 2014)
